# Reference: ChEMBL document CHEMBL2086239, “Synthesis and biological evaluation of combretastatin-amidobenzothiazole conjugates as potential anticancer agents” (Eur J Med Chem, 2012)
# Active and inactive are the calls of the source. The calls are words filed in the database; no cut-off is given here.
# Columns and labels:
# Assay type in all cases: functional
# A549 [1] = assay: Cytotoxicity against human A549 cells assessed as inhibition of cell growth at 10 uM after 48 hrs by SRB assay relative to control
# Summary of the method: (§1)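 SRB protein assay in DMEM with 10% FBS at 37 °C, 5% CO2, 100% relative humidity. Cells seeded in 96-well plates, incubated 24 h, then exposed to drug at 10 µM for 48 h and processed per standard protocol. Absorbance read at 560 nm; growth percentage calculated for test wells relative to control wells.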
# COLO 205 [2] = assay: Cytotoxicity against human COLO205 cells after 48 hrs assessed as inhibition of cell growth at 10 uM after 48 hrs by SRB assay relative to control; details: COLO 205, 48 h, read-out: GI; summary of the method: as §1
# THP-1 = assay: Cytotoxicity against human THP1 cells after 48 hrs assessed as inhibition of cell growth at 10 uM after 48 hrs by SRB assay relative to control; details: THP-1, 48 h, read-out: GI; summary of the method: as §1
# MCF7 [3] = assay: Cytotoxicity against human MCF7 cells after 48 hrs assessed as inhibition of cell growth at 10 uM after 48 hrs by SRB assay relative to control; details: MCF7, 48 h, read-out: GI; summary of the method: as §1
# HEp-2 = assay: Cytotoxicity against human Hep2 cells after 48 hrs assessed as inhibition of cell growth at 10 uM after 48 hrs by SRB assay relative to control; details: HEp-2, 48 h, read-out: GI; summary of the method: as §1
# CCRF-CEM = assay: Growth inhibition of human CCRF-CEM cells after 48 hrs by SRB assay
# Summary of the method: (§2)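 NCI 60-cell-line screen: after preliminary screening, tested at five dose concentrations on 59 human tumour lines covering leukemia, lung, colon, CNS, melanoma, ovarian, renal, prostate and breast.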
# MOLT-4 = assay: Growth inhibition of human MOLT4 cells after 48 hrs by SRB assay; details: MOLT-4, 48 h; summary of the method: as §2
# SR = assay: Growth inhibition of human SR cells after 48 hrs by SRB assay
# Summary of the method: (§3)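 NCI 60-cell-line panel, five-dose testing after preliminary screen; sulforhodamine B protein assay in DMEM with 10% FBS, 37 °C, 5% CO2, 100% humidity. Cells seeded and incubated 24 h before compound addition, then exposed 48 h. Absorbance read at 560 nm; growth percentage relative to control wells; GI50 taken as concentration giving 50% growth inhibition.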
# A549 [4] = assay: Growth inhibition of human A549 cells after 48 hrs by SRB assay; details: A549, 48 h; summary of the method: as §2
# HOP-62 = assay: Growth inhibition of human HOP62 cells after 48 hrs by SRB assay; details: HOP-62, 48 h; summary of the method: as §2
# HOP-92 = assay: Growth inhibition of human HOP92 cells after 48 hrs by SRB assay; details: HOP-92, 48 h; summary of the method: as §2
# NCI-H226 = assay: Growth inhibition of human NCI-H226 cells after 48 hrs by SRB assay; details: NCI-H226, 48 h; summary of the method: as §2
# NCI-H23 = assay: Growth inhibition of human NCI-H23 cells after 48 hrs by SRB assay; details: NCI-H23, 48 h; summary of the method: as §2
# NCI-H322M = assay: Growth inhibition of human NCI-H322M cells after 48 hrs by SRB assay; summary of the method: as §2
# NCI-H460 = assay: Growth inhibition of human NCI-H460 cells after 48 hrs by SRB assay; details: NCI-H460, 48 h; summary of the method: as §2
# COLO 205 [5] = assay: Growth inhibition of human COLO205 cells after 48 hrs by SRB assay; details: COLO 205, 48 h; summary of the method: as §2
# HCC 2998 = assay: Growth inhibition of human HCC2998 cells after 48 hrs by SRB assay; details: HCC 2998, 48 h; summary of the method: as §2
# HCT-15 = assay: Growth inhibition of human HCT15 cells after 48 hrs by SRB assay; details: HCT-15, 48 h; summary of the method: as §2
# HT-29 = assay: Growth inhibition of human HT-29 cells after 48 hrs by SRB assay; details: HT-29, 48 h; summary of the method: as §2
# SF-295 = assay: Growth inhibition of human SF295 cells after 48 hrs by SRB assay; details: SF-295, 48 h; summary of the method: as §3
# SNB-19 = assay: Growth inhibition of human SNB19 cells after 48 hrs by SRB assay; details: SNB-19, 48 h; summary of the method: as §3
# U-251 = assay: Growth inhibition of human U251cells after 48 hrs by SRB assay; details: U-251, 48 h; summary of the method: as §3
# LOX IMVI = assay: Growth inhibition of human LOXIMVI cells after 48 hrs by SRB assay; summary of the method: as §2
# MDA-MB-435 = assay: Growth inhibition of human MDA-MB-435 cells after 48 hrs by SRB assay; details: MDA-MB-435, 48 h; summary of the method: as §2
# SK-MEL-2 = assay: Growth inhibition of human SK-MEL-2 cells after 48 hrs by SRB assay; details: SK-MEL-2, 48 h; summary of the method: as §3
# SK-MEL-28 = assay: Growth inhibition of human SK-MEL-28 cells after 48 hrs by SRB assay; details: SK-MEL-28, 48 h; summary of the method: as §3
# SK-MEL-5 = assay: Growth inhibition of human SK-MEL-5 cells after 48 hrs by SRB assay; details: SK-MEL-5, 48 h; summary of the method: as §3
# IGROV-1 = assay: Growth inhibition of human IGROV1 cells after 48 hrs by SRB assay; details: IGROV-1, 48 h; summary of the method: as §2
# OVCAR-3 = assay: Growth inhibition of human OVCAR3 cells after 48 hrs by SRB assay; details: OVCAR-3, 48 h; summary of the method: as §2
# OVCAR-5 = assay: Growth inhibition of human OVCAR5 cells after 48 hrs by SRB assay; details: OVCAR-5, 48 h; summary of the method: as §2
# OVCAR-4 = assay: Growth inhibition of human OVCAR4 cells after 48 hrs by SRB assay; details: OVCAR-4, 48 h; summary of the method: as §2
# 786-0 = assay: Growth inhibition of human 786-0 cells after 48 hrs by SRB assay; details: 786-0, 48 h; summary of the method: as §2
# A498 = assay: Growth inhibition of human A498 cells after 48 hrs by SRB assay; details: A498, 48 h; summary of the method: as §2
# ACHN = assay: Growth inhibition of human ACHN cells after 48 hrs by SRB assay; summary of the method: as §2
# CAKI-1 = assay: Growth inhibition of human Caki1 cells after 48 hrs by SRB assay; details: CAKI-1, 48 h; summary of the method: as §2
# TK-10 = assay: Growth inhibition of human TK10 cells after 48 hrs by SRB assay; details: TK-10, 48 h; summary of the method: as §3
# PC-3 = assay: Growth inhibition of human PC3 cells after 48 hrs by SRB assay; details: PC-3, 48 h; summary of the method: as §2
# Hs-578T = assay: Growth inhibition of human Hs578T cells after 48 hrs by SRB assay; summary of the method: as §2
# MCF7 [6] = assay: Cell cycle arrest in human MCF7 cells assessed as accumulation at G1 phase at 4 uM after 24 hrs by FACS analysis (reference value: 58.33%)
# MCF7 [7] = assay: Cell cycle arrest in human MCF7 cells assessed as accumulation at S phase at 4 uM after 24 hrs by FACS analysis (reference value: 6.79%)
# MCF7 [8] = assay: Cell cycle arrest in human MCF7 cells assessed as accumulation at G2/M phase at 4 uM after 24 hrs by FACS analysis (reference value: 34.88%)
# SW-620 = assay: Growth inhibition of human SW620 cells after 48 hrs by SRB assay; details: SW-620, 48 h; summary of the method: as §3
smiles,measurement,setting,value
COc1ccc(/C=C\c2cc(OC)c(OC)c(OC)c2)cc1OCC(=O)Nc1ccc2nc(C)sc2c1,growth inhibition (GI),A549 [1],inactive
same,inhibition of growth at 10 µM,COLO 205 [2],17%
same,inhibition of growth at 10 µM,THP-1,59%
same,inhibition of growth at 10 µM,MCF7 [3],52%
same,inhibition of growth at 10 µM,HEp-2,40%
same,GI50,CCRF-CEM,3.41 µM
same,GI50,MOLT-4,2.11 µM
same,GI50,SR,2.93 µM
same,GI50,A549 [4],2.1 µM
same,GI50,HOP-62,3.09 µM
same,GI50,HOP-92,2.38 µM
same,GI50,NCI-H226,2.75 µM
same,GI50,NCI-H23,2.53 µM
same,GI50,NCI-H322M,6.74 µM
same,GI50,NCI-H460,3.36 µM
same,GI50,COLO 205 [5],4.4 µM
same,GI50,HCC 2998,6.9 µM
same,GI50,HCT-15,2.8 µM
same,GI50,HT-29,3.31 µM
same,GI50,SF-295,2.45 µM
same,GI50,SNB-19,3.89 µM
same,GI50,U-251,3.59 µM
same,GI50,LOX IMVI,2.64 µM
same,GI50,MDA-MB-435,2.13 µM
same,GI50,SK-MEL-2,3.15 µM
same,GI50,SK-MEL-28,3.22 µM
same,GI50,SK-MEL-5,1.97 µM
same,GI50,IGROV-1,3.72 µM
same,GI50,OVCAR-3,6.32 µM
same,GI50,OVCAR-5,6.69 µM
same,GI50,OVCAR-4,2.64 µM
same,GI50,786-0,7.55 µM
same,GI50,A498,4.18 µM
same,GI50,ACHN,3.12 µM
same,GI50,CAKI-1,2.19 µM
same,GI50,TK-10,4.21 µM
same,GI50,PC-3,2.8 µM
same,GI50,Hs-578T,4.32 µM
same,Activity,MCF7 [6],55.2%
same,Activity,MCF7 [7],7.71%
same,Activity,MCF7 [8],37.09%
same,GI50,SW-620,4.7 µM
COc1ccc2nc(NC(=O)COc3cc(/C=C\c4cc(OC)c(OC)c(OC)c4)ccc3OC)sc2c1,inhibition of growth at 10 µM,"A549 [1]; A549, 48 h, read-out: GI",45%
same,inhibition of growth at 10 µM,COLO 205 [2],56%
same,inhibition of growth at 10 µM,THP-1,72%
same,inhibition of growth at 10 µM,MCF7 [3],53%
same,inhibition of growth at 10 µM,HEp-2,71%
same,GI50,CCRF-CEM,3.87 µM
same,GI50,MOLT-4,3.87 µM
same,GI50,SR,3.69 µM
same,GI50,A549 [4],5.19 µM
same,GI50,HOP-62,23 µM
same,GI50,HOP-92,6.28 µM
same,GI50,NCI-H226,4.51 µM
same,GI50,NCI-H23,3.91 µM
same,GI50,NCI-H322M,inactive
same,GI50,NCI-H460,3.73 µM
same,GI50,COLO 205 [5],3.89 µM
same,GI50,HCC 2998,7.34 µM
same,GI50,HCT-15,2.89 µM
same,GI50,HT-29,3.34 µM
same,GI50,SF-295,1.84 µM
same,GI50,SNB-19,6.3 µM
same,GI50,U-251,4 µM
same,GI50,LOX IMVI,4.17 µM
same,GI50,MDA-MB-435,1.16 µM
same,GI50,SK-MEL-2,4.07 µM
same,GI50,SK-MEL-28,4.41 µM
same,GI50,SK-MEL-5,2.68 µM
same,GI50,IGROV-1,7 µM
same,GI50,OVCAR-3,2.17 µM
same,GI50,OVCAR-5,5.89 µM
same,GI50,OVCAR-4,5.31 µM
same,GI50,786-0,7.52 µM
same,GI50,A498,3.5 µM
same,GI50,ACHN,7.77 µM
same,GI50,CAKI-1,3.2 µM
same,GI50,TK-10,7.54 µM
same,GI50,PC-3,4.45 µM
same,GI50,Hs-578T,4.15 µM
same,Activity,MCF7 [6],62.81%
same,Activity,MCF7 [7],7.12%
same,Activity,MCF7 [8],30.07%
same,GI50,SW-620,5.1 µM
